The record followed here is ChEMBL document CHEMBL4028864 (J Med Chem, 2017).

The IC50 is the midpoint of a concentration-inhibition curve. For orientation: inhibition means the drop in the measured response relative to a control, in per cent.

In experiment [1] the test system is HL-60. Nature of the experiment: Antiproliferative activity against human HL60 cells. It is filed as functional, cell-based.
The test system of experiment [2] is HEL 92.1.7. Nature of the experiment: cells. It is filed as functional, cell-based. Particulars: Homo sapiens, HEL 92.1.7, 36 h.
For experiment [3], the system named is Jurkat. Nature of the experiment: cells. Particulars: Homo sapiens. It is filed as functional, cell-based.
Experiment [4] deals with KMS-12-BM. Nature of the experiment: cells. It is filed as functional, cell-based. Particulars: Homo sapiens, 48 h.
Experiment [5] is described as follows: cells. It is filed as ADME, cell-based. Conditions: Homo sapiens, AC10, 24 h.
In experiment [6] the test system is HL-60. Nature of the experiment: Antiproliferative activity against human HL60 cells at 4 uM after 36 hrs by PrestoBlue dye based assay relative to control. It is filed as functional.
Experiment [7] deals with Histone deacetylase 9 (Homo sapiens, UniProt Q9UKV0). Nature of the experiment: Inhibition of HDAC9 (unknown origin) in presence of ATP. The essentials: (§1)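 HDAC enzyme inhibition was run by a contract laboratory.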
Experiment [8] has as its target Histone deacetylase 2 (Homo sapiens, UniProt Q92769). Nature of the experiment: Inhibition of C-terminal GST tagged human recombinant HDAC2 (1 to 488 residues) expressed in Baculovirus infected insect cells in presence of ATP. The essentials:
as §1

The target of experiment [9] is T1, Protein deacetylase HDAC6 (Homo sapiens, UniProt Q9UBN7).
T1 sequence (Q9UBN7 whole entry): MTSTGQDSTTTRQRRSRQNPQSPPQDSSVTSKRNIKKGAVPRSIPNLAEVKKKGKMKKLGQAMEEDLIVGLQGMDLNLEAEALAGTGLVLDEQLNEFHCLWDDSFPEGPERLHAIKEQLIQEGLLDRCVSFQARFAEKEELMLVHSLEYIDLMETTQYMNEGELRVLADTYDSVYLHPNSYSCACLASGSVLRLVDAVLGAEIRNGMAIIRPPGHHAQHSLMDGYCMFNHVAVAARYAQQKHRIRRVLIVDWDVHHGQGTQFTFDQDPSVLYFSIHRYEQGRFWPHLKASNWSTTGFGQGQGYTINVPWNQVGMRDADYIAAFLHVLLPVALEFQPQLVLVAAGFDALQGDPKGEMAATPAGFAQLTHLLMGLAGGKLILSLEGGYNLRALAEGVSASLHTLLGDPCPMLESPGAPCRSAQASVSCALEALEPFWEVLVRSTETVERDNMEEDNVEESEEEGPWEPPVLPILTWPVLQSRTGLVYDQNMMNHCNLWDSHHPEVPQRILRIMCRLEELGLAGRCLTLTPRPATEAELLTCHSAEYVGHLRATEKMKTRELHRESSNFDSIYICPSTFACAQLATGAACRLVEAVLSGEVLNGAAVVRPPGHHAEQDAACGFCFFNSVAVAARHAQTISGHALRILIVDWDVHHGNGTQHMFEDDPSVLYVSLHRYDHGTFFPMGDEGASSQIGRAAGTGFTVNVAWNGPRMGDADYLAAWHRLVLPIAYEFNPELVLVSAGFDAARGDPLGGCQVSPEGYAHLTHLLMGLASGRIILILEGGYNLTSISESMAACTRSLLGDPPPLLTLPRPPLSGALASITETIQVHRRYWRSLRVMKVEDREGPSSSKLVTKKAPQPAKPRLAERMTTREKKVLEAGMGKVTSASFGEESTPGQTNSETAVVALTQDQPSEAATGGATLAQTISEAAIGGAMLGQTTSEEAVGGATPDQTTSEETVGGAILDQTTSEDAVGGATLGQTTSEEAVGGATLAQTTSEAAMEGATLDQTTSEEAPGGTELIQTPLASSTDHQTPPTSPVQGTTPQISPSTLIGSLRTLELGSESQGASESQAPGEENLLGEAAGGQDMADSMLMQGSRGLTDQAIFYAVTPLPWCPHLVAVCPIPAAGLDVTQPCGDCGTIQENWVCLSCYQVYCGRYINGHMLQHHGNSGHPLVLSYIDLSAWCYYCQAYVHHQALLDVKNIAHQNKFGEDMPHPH
Nature of the experiment: Inhibition of N-terminal GST tagged human HDAC6 (1 to 1215 residues) expressed in baculovirus infected insect cells using RHKKAc as substrate in presence of ATP.

The target in experiment [10] is Non-receptor tyrosine-protein kinase TYK2 (Homo sapiens, UniProt P29597). Nature of the experiment: Inhibition of human TYK2 using KKSRGDYMTMQIG as substrate in presence of [gamma-33P]-ATP. The essentials:
(§2)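 Kinase inhibition was tested by radiometric "Hotspot" profiling at a contract laboratory with 10 μM ATP.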

Experiment [11] addresses Histone deacetylase 8 (Homo sapiens, UniProt Q9BY41). Nature of the experiment: Inhibition of C-terminal His tagged human recombinant HDAC8 (1 to 377 residues) expressed in Baculovirus infected insect cells in presence of ATP. The essentials:
as §1

Experiment [12] deals with Histone deacetylase 5 (Homo sapiens, UniProt Q9UQL6). Nature of the experiment: Inhibition of C-terminal His tagged human recombinant HDAC5 (657 to 1123 residues) expressed in Baculovirus infected insect cells in presence of ATP. In a few lines:
as §1

The target of experiment [13] is T2, Tyrosine-protein kinase JAK2 (Homo sapiens, UniProt O60674). Nature of the experiment: Inhibition of human JAK2 using poly[Glu:Tyr] as substrate in presence of [gamma-33P]-ATP.
Experiment [14] addresses T3, Tyrosine-protein kinase JAK3 (Homo sapiens, UniProt P52333).
T3 sequence (P52333 whole entry): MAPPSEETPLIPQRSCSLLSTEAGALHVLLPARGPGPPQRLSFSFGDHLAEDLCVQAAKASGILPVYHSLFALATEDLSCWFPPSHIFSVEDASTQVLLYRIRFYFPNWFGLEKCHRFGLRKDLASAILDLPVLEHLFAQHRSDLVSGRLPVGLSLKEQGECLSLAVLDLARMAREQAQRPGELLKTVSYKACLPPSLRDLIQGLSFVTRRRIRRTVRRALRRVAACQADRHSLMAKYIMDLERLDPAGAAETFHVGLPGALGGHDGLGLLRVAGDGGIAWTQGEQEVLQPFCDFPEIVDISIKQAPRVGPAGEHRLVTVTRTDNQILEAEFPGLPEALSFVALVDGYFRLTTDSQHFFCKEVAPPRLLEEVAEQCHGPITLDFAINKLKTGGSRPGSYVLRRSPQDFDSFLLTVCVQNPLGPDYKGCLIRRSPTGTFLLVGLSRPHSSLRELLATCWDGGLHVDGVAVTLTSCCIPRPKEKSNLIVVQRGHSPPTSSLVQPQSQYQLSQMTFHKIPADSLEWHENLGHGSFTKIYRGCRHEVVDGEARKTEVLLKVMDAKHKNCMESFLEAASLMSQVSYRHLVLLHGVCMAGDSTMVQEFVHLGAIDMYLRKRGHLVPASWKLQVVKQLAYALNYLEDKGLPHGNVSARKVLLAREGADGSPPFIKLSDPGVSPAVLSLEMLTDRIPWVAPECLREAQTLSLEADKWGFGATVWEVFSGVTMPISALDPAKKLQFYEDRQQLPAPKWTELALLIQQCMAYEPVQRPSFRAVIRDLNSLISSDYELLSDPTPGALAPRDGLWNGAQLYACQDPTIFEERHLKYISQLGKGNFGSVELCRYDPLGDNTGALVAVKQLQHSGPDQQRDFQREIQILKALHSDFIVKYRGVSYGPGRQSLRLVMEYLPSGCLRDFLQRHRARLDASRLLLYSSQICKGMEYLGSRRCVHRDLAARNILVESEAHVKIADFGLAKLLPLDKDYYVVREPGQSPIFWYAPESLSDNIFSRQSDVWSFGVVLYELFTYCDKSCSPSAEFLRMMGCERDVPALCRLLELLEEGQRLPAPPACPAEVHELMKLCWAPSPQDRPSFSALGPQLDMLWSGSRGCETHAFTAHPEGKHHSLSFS
Nature of the experiment: Inhibition of human JAK3 using GEEEEYFELVKKKK as substrate in presence of [gamma-33P]-ATP. In a few lines: as §2

Experiment [15] has as its target Polyamine deacetylase HDAC10 (Homo sapiens, UniProt Q969S8). Nature of the experiment: Inhibition of human HDAC10 using fluorogenic peptide from p53 residues 379 to 382 as substrate in presence of ATP. In a few lines: as §1
The target of experiment [16] is Histone deacetylase 4 (Homo sapiens) (UniProt P56524). Nature of the experiment: Inhibition of N-terminal GST tagged/C-terminal His tagged human recombinant HDAC4 (627 to 1084 residues) expressed in Baculovirus infected insect cells in presence of ATP. Conditions: concentration not given here. In a few lines:
as §1

Experiment [17] addresses Histone deacetylase 7 (Homo sapiens) (UniProt Q8WUI4). Nature of the experiment: Inhibition of N-terminal GST tagged human recombinant HDAC7 (518 to 991 residues) expressed in Baculovirus infected insect cells at 10 uM in presence of ATP relative to control. The essentials: as §1
Experiment [18] deals with Histone deacetylase 3/Nuclear receptor corepressor 2 (HDAC3/NCoR2) (Homo sapiens, UniProt O15379). Nature of the experiment: Inhibition of human recombinant HDAC3 (1 to 428 residues)/N-terminal GST-tagged NCOR2 (395 to 489 residues) expressed in Baculovirus infected insect cells in presence of ATP. In a few lines: as §1
Experiment [19] has as its target Tyrosine-protein kinase JAK1 (Homo sapiens, UniProt P23458). Nature of the experiment: Inhibition of human JAK1 using poly[Glu:Tyr] as substrate in presence of [gamma-33P]-ATP. The essentials: as §2
Experiment [20] addresses Histone deacetylase 1 (Homo sapiens, UniProt Q13547). Nature of the experiment: Inhibition of C-terminal FLAG His tagged full length human recombinant HDAC1 (1 to 482 residues) expressed in baculovirus infected sf21 cells using RHKKAc as substrate in presence of ATP.
In experiment [21] the target is Histone deacetylase 11 (Homo sapiens) (UniProt Q96DB2). Nature of the experiment: Inhibition of C-terminal His tagged human recombinant HDAC11 (1 to 347 residues) expressed in Baculovirus infected insect cells at 10 uM in presence of ATP relative to control. The essentials:
as §1

For experiment [22], the system named is MCF7. Nature of the experiment: cells. Conditions: Homo sapiens, MCF7, 72 h. It is filed as functional, cell-based.
The target of experiment [23] is T2, Tyrosine-protein kinase JAK2. Nature of the experiment: Binding affinity to N-terminal His tagged human recombinant JAK2 (1014 to 1132 residues) expressed in Escherichia coli after 300 mins by LC/MS analysis. Particulars: read-out: Kd(app). In a few lines: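 JAK2 in Tris/glycerol/urea storage buffer was exchanged into sodium phosphate/NaCl pH 7.5 and immobilized on periodate-oxidized diol silica (Schiff base, NaBH3CN, 116 h, 4 °C), then packed into a 35 × 0.5 mm column. Compounds were run at 10 μM final (50 μM for one analyte) in 20 mM ammonium acetate pH 6.8 at 20 μL/min. Detection was by SIM [M+H]+, with DMSO as void marker. Retention time was taken from the EIC peak apex, n = 3, with runs up to 300 min.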

The test system of experiment [24] is HCT-116. Nature of the experiment: Antiproliferative activity against human HCT116 cells after 72 hrs by MTT assay. It is filed as functional, cell-based. Conditions: HCT-116, 72 h. For orientation: Tetrazolium dyes change colour on reduction, which living cells bring about.
For experiment [25], the system named is PC-3. Nature of the experiment: cells. It is filed as functional, cell-based. Conditions: Homo sapiens, PC-3, 72 h.
For experiment [26], the system named is MDA-MB-231. Nature of the experiment: cells. It is filed as functional, cell-based. Conditions: Homo sapiens, MDA-MB-231, 72 h.
The subject of experiment [27] is MOLM-14. Nature of the experiment: Antiproliferative activity against human MOLM14 cells assessed as cell viability at 10 uM after 48 hrs by CellTiter-Glo luminescent assay relative to control. It is filed as functional.
For experiment [28], the system named is KMS-12-BM. Nature of the experiment: Antiproliferative activity against human KMS-12-BM cells assessed as cell viability at 10 uM after 48 hrs by CellTiter-Glo luminescent assay relative to control. It is filed as functional. (In ATP-based viability assays light output follows the ATP content of the culture.)
Experiment [29] concerns OPM-2. Nature of the experiment: Antiproliferative activity against human OPM2 cells assessed as cell viability at 10 uM after 48 hrs by CellTiter-Glo luminescent assay relative to control. It is filed as functional.
Experiment [30] has as its system MV4-11. Nature of the experiment: Antiproliferative activity against human MV4-11 cells assessed as cell viability at 10 uM after 48 hrs by CellTiter-Glo luminescent assay relative to control. It is filed as functional.

T2 sequence (O60674 whole entry): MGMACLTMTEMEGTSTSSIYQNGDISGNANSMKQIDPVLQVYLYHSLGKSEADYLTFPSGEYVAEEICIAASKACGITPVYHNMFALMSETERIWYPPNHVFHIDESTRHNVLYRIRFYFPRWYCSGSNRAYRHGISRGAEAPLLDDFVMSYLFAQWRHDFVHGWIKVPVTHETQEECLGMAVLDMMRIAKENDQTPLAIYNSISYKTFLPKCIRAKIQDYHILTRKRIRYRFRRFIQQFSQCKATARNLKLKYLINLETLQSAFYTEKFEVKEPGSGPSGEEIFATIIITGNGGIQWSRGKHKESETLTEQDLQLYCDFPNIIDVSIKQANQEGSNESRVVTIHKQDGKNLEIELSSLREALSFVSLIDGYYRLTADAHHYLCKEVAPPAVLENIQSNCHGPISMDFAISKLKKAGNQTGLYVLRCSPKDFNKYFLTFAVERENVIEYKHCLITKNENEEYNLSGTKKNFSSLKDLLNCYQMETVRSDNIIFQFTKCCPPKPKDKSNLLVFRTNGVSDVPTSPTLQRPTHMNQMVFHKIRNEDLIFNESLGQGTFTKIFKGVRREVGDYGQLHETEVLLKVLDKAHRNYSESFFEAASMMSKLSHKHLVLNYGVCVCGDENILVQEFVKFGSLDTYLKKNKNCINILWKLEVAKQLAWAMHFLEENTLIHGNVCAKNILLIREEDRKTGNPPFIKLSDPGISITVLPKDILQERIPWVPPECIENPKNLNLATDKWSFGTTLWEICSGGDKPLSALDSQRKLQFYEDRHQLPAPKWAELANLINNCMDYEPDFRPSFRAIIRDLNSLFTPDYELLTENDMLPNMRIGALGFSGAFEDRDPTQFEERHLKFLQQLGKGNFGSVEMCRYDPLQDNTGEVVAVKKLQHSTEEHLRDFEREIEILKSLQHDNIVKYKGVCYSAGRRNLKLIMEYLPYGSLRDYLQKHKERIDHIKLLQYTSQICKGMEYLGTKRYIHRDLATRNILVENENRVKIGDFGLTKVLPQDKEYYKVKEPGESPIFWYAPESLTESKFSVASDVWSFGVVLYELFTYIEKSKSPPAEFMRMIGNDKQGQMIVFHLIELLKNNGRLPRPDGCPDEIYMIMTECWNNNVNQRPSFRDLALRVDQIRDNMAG
Chain of Histone deacetylase 1 (Q13547 whole entry, the tested form may be a part): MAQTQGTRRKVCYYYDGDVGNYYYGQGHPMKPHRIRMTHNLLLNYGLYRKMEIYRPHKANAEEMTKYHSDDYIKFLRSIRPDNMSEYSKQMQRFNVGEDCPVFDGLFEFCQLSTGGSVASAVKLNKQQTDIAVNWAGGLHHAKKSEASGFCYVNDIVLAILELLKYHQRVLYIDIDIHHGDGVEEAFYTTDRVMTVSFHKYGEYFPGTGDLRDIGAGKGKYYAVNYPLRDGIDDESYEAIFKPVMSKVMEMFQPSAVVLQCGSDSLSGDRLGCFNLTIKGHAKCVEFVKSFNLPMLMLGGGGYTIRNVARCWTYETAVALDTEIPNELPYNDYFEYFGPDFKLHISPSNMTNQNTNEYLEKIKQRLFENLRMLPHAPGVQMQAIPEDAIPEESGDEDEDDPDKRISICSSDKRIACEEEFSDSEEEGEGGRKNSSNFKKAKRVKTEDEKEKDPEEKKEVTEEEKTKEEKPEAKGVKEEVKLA
Chain of Histone deacetylase 3/Nuclear receptor corepressor 2 (HDAC3/NCoR2) (O15379 whole entry, the tested form may be a part): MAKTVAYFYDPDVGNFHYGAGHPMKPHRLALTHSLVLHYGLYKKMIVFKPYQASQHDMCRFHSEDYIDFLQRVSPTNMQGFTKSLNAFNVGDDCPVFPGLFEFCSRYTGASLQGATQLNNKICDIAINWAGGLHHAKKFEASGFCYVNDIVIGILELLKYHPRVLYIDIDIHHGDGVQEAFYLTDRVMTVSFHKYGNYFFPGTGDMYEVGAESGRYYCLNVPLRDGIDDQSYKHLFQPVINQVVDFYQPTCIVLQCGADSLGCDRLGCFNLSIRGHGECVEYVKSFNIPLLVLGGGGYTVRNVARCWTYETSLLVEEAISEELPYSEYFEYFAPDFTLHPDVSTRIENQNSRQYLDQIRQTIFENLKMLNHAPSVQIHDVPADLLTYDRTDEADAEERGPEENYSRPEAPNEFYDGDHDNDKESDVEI
Chain of Histone deacetylase 3/Nuclear receptor corepressor 2 (HDAC3/NCoR2) (Q9Y618 whole entry, further chain, the tested form may be a part): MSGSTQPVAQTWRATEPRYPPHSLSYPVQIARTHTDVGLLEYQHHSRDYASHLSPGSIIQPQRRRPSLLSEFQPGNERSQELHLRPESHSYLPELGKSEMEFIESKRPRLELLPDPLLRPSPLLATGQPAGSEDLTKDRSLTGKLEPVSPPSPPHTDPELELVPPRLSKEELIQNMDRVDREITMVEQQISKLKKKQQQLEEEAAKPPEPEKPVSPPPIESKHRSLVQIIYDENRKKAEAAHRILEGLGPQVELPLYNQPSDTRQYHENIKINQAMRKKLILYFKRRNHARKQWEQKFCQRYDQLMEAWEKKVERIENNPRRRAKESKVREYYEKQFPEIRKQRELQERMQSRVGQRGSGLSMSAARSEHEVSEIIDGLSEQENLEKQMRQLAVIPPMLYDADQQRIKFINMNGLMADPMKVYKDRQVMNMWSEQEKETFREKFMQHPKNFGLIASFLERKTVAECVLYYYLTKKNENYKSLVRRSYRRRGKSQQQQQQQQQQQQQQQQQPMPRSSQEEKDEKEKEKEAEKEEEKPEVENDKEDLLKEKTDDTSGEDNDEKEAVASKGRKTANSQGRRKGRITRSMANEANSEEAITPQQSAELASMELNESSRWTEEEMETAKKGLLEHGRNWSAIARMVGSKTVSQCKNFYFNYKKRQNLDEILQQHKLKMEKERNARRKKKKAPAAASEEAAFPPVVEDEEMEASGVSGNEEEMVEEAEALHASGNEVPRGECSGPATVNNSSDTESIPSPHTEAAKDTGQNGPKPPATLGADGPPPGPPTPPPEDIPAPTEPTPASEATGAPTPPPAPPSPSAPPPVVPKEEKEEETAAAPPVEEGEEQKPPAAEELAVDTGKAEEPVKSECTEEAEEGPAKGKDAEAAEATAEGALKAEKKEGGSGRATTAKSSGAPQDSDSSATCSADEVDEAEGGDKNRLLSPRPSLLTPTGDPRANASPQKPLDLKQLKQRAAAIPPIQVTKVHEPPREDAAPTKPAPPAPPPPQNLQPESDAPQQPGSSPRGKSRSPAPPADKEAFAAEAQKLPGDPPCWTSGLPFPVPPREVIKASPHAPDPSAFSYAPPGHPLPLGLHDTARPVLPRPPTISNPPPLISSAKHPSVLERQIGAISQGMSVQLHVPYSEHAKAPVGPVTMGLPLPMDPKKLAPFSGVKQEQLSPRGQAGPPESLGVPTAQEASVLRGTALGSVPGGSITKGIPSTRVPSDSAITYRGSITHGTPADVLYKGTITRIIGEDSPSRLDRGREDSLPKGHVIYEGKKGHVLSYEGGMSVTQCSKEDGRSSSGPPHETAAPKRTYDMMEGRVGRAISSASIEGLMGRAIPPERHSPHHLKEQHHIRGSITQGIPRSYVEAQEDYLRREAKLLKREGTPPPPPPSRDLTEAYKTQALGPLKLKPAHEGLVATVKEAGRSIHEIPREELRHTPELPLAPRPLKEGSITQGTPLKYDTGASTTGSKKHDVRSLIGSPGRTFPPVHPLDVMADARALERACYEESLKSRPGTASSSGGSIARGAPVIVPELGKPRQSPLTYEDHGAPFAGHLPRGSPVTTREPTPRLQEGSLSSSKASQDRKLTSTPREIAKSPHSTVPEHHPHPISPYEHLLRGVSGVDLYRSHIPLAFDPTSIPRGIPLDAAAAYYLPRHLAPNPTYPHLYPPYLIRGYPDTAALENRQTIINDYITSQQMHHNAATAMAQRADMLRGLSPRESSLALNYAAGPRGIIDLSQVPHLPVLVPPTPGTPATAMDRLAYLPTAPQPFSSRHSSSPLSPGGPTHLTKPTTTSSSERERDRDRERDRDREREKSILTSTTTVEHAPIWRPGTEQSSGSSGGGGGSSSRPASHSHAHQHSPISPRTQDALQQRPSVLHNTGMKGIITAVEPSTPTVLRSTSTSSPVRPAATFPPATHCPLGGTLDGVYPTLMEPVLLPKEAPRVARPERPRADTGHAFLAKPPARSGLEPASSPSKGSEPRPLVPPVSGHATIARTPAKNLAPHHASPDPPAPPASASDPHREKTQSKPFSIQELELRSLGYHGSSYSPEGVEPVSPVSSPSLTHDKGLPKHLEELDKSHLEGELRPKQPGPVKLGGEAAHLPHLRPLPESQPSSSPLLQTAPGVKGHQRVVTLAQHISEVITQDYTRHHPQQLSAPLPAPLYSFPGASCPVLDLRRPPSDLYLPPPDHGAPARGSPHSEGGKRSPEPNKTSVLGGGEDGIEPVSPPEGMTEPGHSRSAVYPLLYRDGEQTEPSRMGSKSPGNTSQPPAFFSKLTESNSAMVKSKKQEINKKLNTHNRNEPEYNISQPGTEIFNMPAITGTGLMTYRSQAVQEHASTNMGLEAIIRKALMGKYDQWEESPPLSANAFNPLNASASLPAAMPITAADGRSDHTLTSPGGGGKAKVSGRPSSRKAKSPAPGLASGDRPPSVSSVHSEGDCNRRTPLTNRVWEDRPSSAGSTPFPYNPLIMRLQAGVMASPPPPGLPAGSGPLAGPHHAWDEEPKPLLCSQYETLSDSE
Chain of Histone deacetylase 8 (Q9BY41 whole entry, the tested form may be a part): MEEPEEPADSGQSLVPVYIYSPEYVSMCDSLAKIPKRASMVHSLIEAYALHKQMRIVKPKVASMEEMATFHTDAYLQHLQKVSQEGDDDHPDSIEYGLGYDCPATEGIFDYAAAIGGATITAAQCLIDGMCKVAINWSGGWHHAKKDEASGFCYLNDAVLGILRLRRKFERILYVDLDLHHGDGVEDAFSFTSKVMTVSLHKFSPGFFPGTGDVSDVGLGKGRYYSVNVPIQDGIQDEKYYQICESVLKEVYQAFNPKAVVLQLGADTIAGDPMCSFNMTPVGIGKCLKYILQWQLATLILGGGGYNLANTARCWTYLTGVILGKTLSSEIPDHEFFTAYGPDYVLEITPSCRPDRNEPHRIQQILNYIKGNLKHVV

Consider `O=C(CCCCCCOc1ccc2cc1COC/C=C/COCc1cccc(c1)-c1ccnc(n1)N2)NO`, for which the IC50 was found to be 4000 nM in [1]; 940 nM in experiment [2]; 1190 nM in experiment [3]; 2110 nM in experiment [4]; 2070 nM in experiment [5]. In experiment [6], this compound yielded an Activity of 47%.

For `CC(CCCCCC(=O)NO)n1cc(-c2ncnc3[nH]ccc23)cn1` (stereo unspecified), the IC50 in experiment [7] was 8500 nM; in experiment [8] it was 47 nM; in [9], 1 nM; in experiment [10], 144 nM; in experiment [11], 310 nM; in experiment [12], 7400 nM. In addition, the IC50 in experiment [13] came to 65 nM; in experiment [14], 436 nM; in experiment [15], 31 nM; in [18], 24 nM; in [19], 11 nM; in experiment [20], 6 nM. Also, the inhibition in experiment [16] stood at 8%; in [17] it was 33%; in experiment [21] it was 40%.

`O=C(/C=C/c1ccc(NCCCn2cc(-c3ncnc4[nH]ccc34)cn2)cc1)NO`: the IC50 is more than 10000 nM in experiment [1]; 14400 nM in experiment [22]; 148 nM in experiment [9]; more than 4000 nM in experiment [2]; 25300 nM in experiment [24]; 502 nM in [13]. Also, the IC50 in [25] was 17000 nM; in experiment [3] it was more than 4000 nM; in experiment [26], 13300 nM; in experiment [20] it was 2650 nM. Further, the Kd in experiment [23] is 200 nM.

Turning to `N#CC[C@H](C1CCCC1)n1cc(-c2ncnc3[nH]ccc23)cn1` [RUXOLITINIB], the Activity is reported as 73% in experiment [27], 59% in experiment [28], 74% in [29] and 52% in [30].
